# High-throughput results deposited in PubChem BioAssay by Broad Institute.
# Not all results are given here.
# PGC1a Ac signal – raises PGC1a acetylation signal in U2OS cells. U2OS PGC1a acetylation AlphaScreen, overnight. activation, % at 15.6 µM. 0.21% of 350,000 active. AID 651723;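 active = every replicate reaching activation of at least 50%, whatever the mean replicate activation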;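 also: hits raise the AlphaScreen acetylation signal above neutral controls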
#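 System – flag-PGC1a/GCN5 U2OS cells · Quantity – 7000 U2OS cells per well · Signal – AlphaScreen proximity luminescence, anti-acetyl-lysine antibody · Schedule – overnight compound treatment, 37 °C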
# Hits are given with their value; n = inactive.
SMILES,PGC1a Ac signal
CCOC(=O)c1ccc(NC(=O)CCS(=O)(=O)c2ccc(Br)s2)cc1,50
O=C(Nc1nc2ccccc2[nH]1)c1ccc(Cl)c(S(=O)(=O)N2CCCC2)c1,n
CC(C)(CO)CNc1ccn2nccc2n1,n
Cc1ccc(-c2cc(C(=O)N3CCOCC3)c3ccccc3n2)o1,n
O=C1C=CCCN1C(=O)/C=C/c1cccc(C(F)(F)F)c1,n
COc1c(O)cc(O)c2c(=O)cc(-c3ccccc3)oc12,63.6
CCSC1=N/C(=C\c2ccccc2)C(=O)N1c1ccc(OC)cc1,n
COc1cccc(N(CC(=O)NCc2cccnc2)S(C)(=O)=O)c1,88.8
CCn1c(C)c(C)c2cc(C(=O)NCCN3CCOCC3)ccc21,n
C[C@H](CO)N1C[C@H](C)[C@H](CN(C)S(=O)(=O)c2ccccc2C#N)OCc2cnnn2CCCC1=O,n
CCN=C(N/N=C/c1ccc([N+](=O)[O-])cc1)SC,59.3
Cc1ccc(N2CCN(CC(O)COC3CCCCC3)CC2)cc1 (centres undefined),82.0
COC(=O)Nc1ccc(Oc2ccccc2)cc1,n
CC1=CC(=O)C=C(C)C1=NOS(=O)(=O)c1ccccc1,60.8
Cc1cc(-c2ccc(Cl)cc2)n2ncnc2n1,n
Cc1ccc(Nc2nc(C)cc(C)c2C(N)=O)c(C)c1,n
CS(=O)(=O)c1ncc(Cl)c(C(=O)Nc2ccc(N3CCOCC3)cc2)n1,80.9
C=CCNS(=O)(=O)c1cccc2cc(C(=O)O)c(O)cc12,n
COC(=O)c1nn(-c2ccccc2)ccc1=O,n
CCn1c(=N)n(CC(=O)c2ccc(OC)c(OC)c2)c2ccccc21,n
COc1ccccc1NC(=O)CCC(=O)Nc1ccccc1OC,54
O=C(O)CCC(NC(=S)Nc1ccccc1)C(=O)O (centres undefined),n
COC(c1ccccc1)c1nnc(CCC(=O)N(C)C(C2CC2)C2CC2)o1 (centres undefined),n
O=C(O)CSc1nnc(COc2cccc3ccccc23)o1,n
COc1ccc(NC(=O)C/C(C)=N/NC(=O)C(=O)NC(C)C)c(OC)c1,n
SMILES,PGC1a Ac signal
CCOc1ccc2nnc(-c3ccc(Br)cc3)n2n1,52
C[C@@H]1CCCCO[C@H](CN(C)C(=O)NC2CCCCC2)[C@@H](C)CN([C@@H](C)CO)C(=O)c2cc(NC(=O)NC3CCCCC3)ccc2O1,n
Cc1ccccc1Cn1cnc2c(nnn2Cc2ccc(F)cc2)c1=O,n
CCC(=O)Nc1ccc2c(c1)OC[C@@H](C)N(C(=O)c1cnccn1)C[C@H](C)[C@H](OC)CN(C)C2=O,n
Cc1nc(Nc2ccc(S(N)(=O)=O)cc2)sc1C(=O)Nc1ccccc1,n
CCOC(=O)C(=CNc1ccc(C)cc1C)C(=O)OCC,n
CC(=O)[C@H]1CC[C@H]2[C@@H]3CC=C4C[C@@H](OS(=O)(=O)O)CC[C@]4(C)[C@H]3CC[C@]12C,n
O=C(Cn1c2ccccc2c(=O)c2ccccc21)N/N=C/c1cc([N+](=O)[O-])ccc1N1CCCCCC1,52.8
Cn1cccc1C(=O)OCC(=O)Nc1ccc2c(c1)CCC2,83
O=C(CN1CCOCC1)N[C@H]1CC[C@H](CCNC(=O)Nc2cc(F)ccc2F)O[C@H]1CO,n
CCCNC(=O)c1nnsc1S(=O)c1ccc(Cl)cc1 (centres undefined),148
CCOc1ccc(N(C(=O)Nc2ccccc2)C2=NCCC2)cc1,n
Cc1cc2c(c(/C=C/C(=O)c3ccccc3)c1)OC1(C=C2)Oc2ccccc2C(=O)N1C (centres undefined),n
C[C@H]1CN([C@@H](C)CO)C(=O)c2cc(C3=CCCC3)cnc2O[C@@H]1CN(C)C(=O)c1cccnc1,n
CCOC(=O)c1c2c(n(C)c1C)C(=O)C(=O)c1ccc(Br)cc1-2,83.3
O=C(COC(=O)C1CC2CCCC(C1)C2=O)Nc1ccc(F)c(Cl)c1 (centres undefined),n
COc1ccc(C(=O)N/N=C(/C)c2cccc(NC(=O)c3ccccc3F)c2)cc1,n
O=C(N/N=C/c1ccc2c(c1)OCO2)c1cc(-c2ccc(F)cc2)nc2ccccc12,n
CCc1ccc(S(=O)(=O)/N=C2\C=C(Nc3ccc(O)cc3)C(=O)c3ccccc32)cc1,n
CN1c2ccccc2C2(C)CCCC3=Cc4cccc([N+](=O)[O-])c4OC312 (centres undefined),69
Oc1ccc(Nc2nnc(-c3ccc(O)cc3)c3ccccc23)cc1,63.4
COc1cccc(C(=O)/C=C/c2ccc(OCC#N)c(OC)c2)c1,183.2
Cc1c(CNCCc2ccc(Cl)cc2)c(C(=O)O)c(C)n1-c1ccccc1,n
C[C@@H]1CN([C@@H](C)CO)C(=O)c2cc(C#CCN(C)C)cnc2O[C@H]1CN(C)Cc1ccc(F)cc1,n
O=C(c1ccco1)N(Cc1ccc([N+](=O)[O-])cc1)c1ccc(Br)cc1,58.0
SMILES,PGC1a Ac signal
C[C@@H]1CN([C@@H](C)CO)C(=O)c2cc(C3=CCCC3)cnc2O[C@@H]1CN(C)C(=O)Nc1cccc(F)c1,131.2
N#CCSc1nnc(COc2ccc3ccccc3c2)o1,51.8
Oc1ccc(-c2nnc(-c3ccc(O)cc3)nn2)cc1,74
C[C@H]1CN([C@@H](C)CO)C(=O)c2cccc(NC(=O)Nc3ccc(C(F)(F)F)cc3)c2O[C@H]1CN(C)C(=O)Nc1cccc2ccccc12,n
COc1ccc(OC)c(C(=O)/C=C/c2ccccc2C(F)(F)F)c1,n
CCOc1ccc(CN2CCNC(=O)C2CC(=O)NCc2ccccn2)cc1 (centres undefined),n
Cc1[nH]c(=O)[nH]c(=O)c1S(=O)(=O)Nc1ccc(F)c(Cl)c1,n
COc1ccc(NC(=O)/C(Cl)=C(/Cl)S(=O)Cc2ccccc2)cn1 (centres undefined),n
O=C(CCl)Nc1cc(SCC(O)CO)cc([N+](=O)[O-])c1 (centres undefined),n
C[C@@H]1CN([C@H](C)CO)C(=O)c2cc(NC(=O)Cc3cn(C)c4ccccc34)ccc2O[C@@H]1CN(C)C(=O)Nc1ccccc1,n
N#Cc1c(-c2cccc(Br)c2)cc(-c2ccco2)[nH]c1=O,n
Cc1cccc(C)c1NC(=O)CS(=O)CC(=O)Nc1ccc(F)cc1F (centres undefined),57
CCOC(=O)c1c(C)n(C)c2cc(Br)c(O)c(O)c12,n
O=C(c1cc2ccccc2o1)N1CC=C(c2ccccc2)CC1,n
CCCNC(=O)c1nnsc1S(=O)(=O)c1ccc(Cl)cc1,82
C[C@@H]1CN([C@H](C)CO)C(=O)c2cc(NS(=O)(=O)c3cccs3)ccc2O[C@@H]1CN(C)S(=O)(=O)c1ccc(F)cc1,n
Cc1noc(C)c1NC(=O)Nc1ccc2c(c1)C(=O)N([C@@H](C)CO)C[C@@H](C)[C@@H](CN(C)CC1CCCCC1)OCCCC[C@H](C)O2,n
COc1ccc(CCNC(=O)COC(=O)c2ccco2)cc1OC,107.8
COc1ccccc1NC(=O)/C=C1\SCC(=O)N1C,n
COc1cccc(S(=O)(=O)N[C@H]2CC[C@H](CC(=O)NCc3ccc(F)cc3)O[C@@H]2CO)c1,n
O=C(COn1nnc2ccc(Cl)cc21)NC12CC3CC(CC(C3)C1)C2,n
CO[C@H]1CN(C)C(=O)c2cc(NC(C)=O)ccc2OC[C@@H](C)N(CC2CCCCC2)C[C@@H]1C,n
CC(=O)Nc1ccc(S(=O)(=O)N2CCN(c3ccccn3)CC2)cc1,n
CCOc1ccc(N2CC(C(=O)Nc3ccc(S(=O)(=O)NCC4CCCO4)cc3)CC2=O)cc1 (centres undefined),n
COc1ccccc1NC(=O)c1ccc(NC(=O)CNC(=O)c2ccc(OC)c(OC)c2)cc1,71.1
COC1=CC(=O)C=C(OC)C1=O,107
CN(c1cc2c(c3c1ccn3C)C1CCC2C1)C1CCCCC1 (centres undefined),n
CCn1nccc1C(=O)Nc1ccccc1OC,n
